Test results published in PubChem BioAssay.
The source made the active and inactive calls.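 The calls were made as follows, unless noted: active = potentiation averaged over duplicate wells exceeding buffer-only control mean by more than 3 SD; inactive = the rest.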

Legend:
[1] = thallium flux activation in parental CHO cells, counter-screen for KCNQ1 potentiator project (AID 493006;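 active = duplicate-averaged activation above buffer control mean plus 5 SD of those controls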;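 as to activation: fluorescence ratio of max minus min over baseline after K+ and Tl+ depolarization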); conditions: parental CHO-K1 cells, FluxOR thallium flux, at 10 µM; stronger effect = higher value
Summary of the method: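 Benchmarks – buffer and R-L3 controls · Assay system – untransfected host CHO-K1 cells with FluxOR thallium dye · Measure – fluorescence change ratio scaled 0% buffer, 100% R-L3 · Technique – kinetic thallium-flux fluorescence · Timing – overnight 37 °C plating, 90 min RT dye, 20 min compound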

[2] = target: Potassium voltage-gated channel subfamily KQT member 1 (Homo sapiens) (UniProt P51787); experiment: KCNQ1 potassium channel potentiators, confirmation, FluxOR thallium flux, CHO cells, duplicates (AID 493007); conditions: KCNQ1 cell line, FluxOR thallium flux fluorescence, at 10 µM; stronger effect = higher value, % of reference activator effect, buffer zero;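 as to outcome: cells depolarized by a potassium plus thallium sulfate stimulus after compound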
Summary of the method: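 Material: CHO cells stably expressing the KCNQ1 potassium channel / Times: dye 90 min then compound 20 min, both at room temperature / Detection: kinetic thallium influx fluorescence with FluxOR dye, 10 s baseline, 110 s post-stimulus / Benchmarks: buffer-only wells as 0% and R-L3 activator as 100% / Replicates: each compound tested in duplicate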

[3] = target: Potassium voltage-gated channel subfamily KQT member 2 (Rattus norvegicus) (UniProt O88943); experiment: rat KCNQ2 channel potentiation, selectivity assay for KCNQ1 potentiator project, KCNQ2-CHO-K1 cells (AID 493009;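 active = mean duplicate potentiation above the buffer control mean plus 5 SD of buffer wells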;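 also: assay conditions were tuned for KCNQ1 rather than KCNQ2 modulators; signal is max minus min fluorescence divided by baseline after thallium stimulus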); conditions: FluxOR thallium flux fluorescence, at 10 µM; stronger effect = higher value, scaled: buffer 0, activator control 100
[4] = target: Potassium voltage-gated channel subfamily KQT member 1 (Homo sapiens) (UniProt P51787); experiment: KCNQ1 channel current potentiators, confirmation, orthogonal assay for KCNQ1 potentiator project, IonWorks patch clamp, KCNQ1-CHO cells (AID 493184;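 active = current rise at least 3 SD above the untreated control mean in each of two repeat wells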); conditions: automated patch clamp current, at 10 µM; stronger effect = higher value
Summary of the method: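 Probe or stimulus: depolarizing pulse to +40 mV from -90 mV; Material: CHO cells carrying KCNQ1; Compound: one dose, 10 µM final; Signal: automated voltage clamp, amphotericin B perforated patch; Read-out basis: percent current increase versus pre-compound level; Buffer or medium: pH 7.4 external bath; Replication: duplicates.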

Chain of Potassium voltage-gated channel subfamily KQT member 2 (Rattus norvegicus) (O88943 whole entry, looked up): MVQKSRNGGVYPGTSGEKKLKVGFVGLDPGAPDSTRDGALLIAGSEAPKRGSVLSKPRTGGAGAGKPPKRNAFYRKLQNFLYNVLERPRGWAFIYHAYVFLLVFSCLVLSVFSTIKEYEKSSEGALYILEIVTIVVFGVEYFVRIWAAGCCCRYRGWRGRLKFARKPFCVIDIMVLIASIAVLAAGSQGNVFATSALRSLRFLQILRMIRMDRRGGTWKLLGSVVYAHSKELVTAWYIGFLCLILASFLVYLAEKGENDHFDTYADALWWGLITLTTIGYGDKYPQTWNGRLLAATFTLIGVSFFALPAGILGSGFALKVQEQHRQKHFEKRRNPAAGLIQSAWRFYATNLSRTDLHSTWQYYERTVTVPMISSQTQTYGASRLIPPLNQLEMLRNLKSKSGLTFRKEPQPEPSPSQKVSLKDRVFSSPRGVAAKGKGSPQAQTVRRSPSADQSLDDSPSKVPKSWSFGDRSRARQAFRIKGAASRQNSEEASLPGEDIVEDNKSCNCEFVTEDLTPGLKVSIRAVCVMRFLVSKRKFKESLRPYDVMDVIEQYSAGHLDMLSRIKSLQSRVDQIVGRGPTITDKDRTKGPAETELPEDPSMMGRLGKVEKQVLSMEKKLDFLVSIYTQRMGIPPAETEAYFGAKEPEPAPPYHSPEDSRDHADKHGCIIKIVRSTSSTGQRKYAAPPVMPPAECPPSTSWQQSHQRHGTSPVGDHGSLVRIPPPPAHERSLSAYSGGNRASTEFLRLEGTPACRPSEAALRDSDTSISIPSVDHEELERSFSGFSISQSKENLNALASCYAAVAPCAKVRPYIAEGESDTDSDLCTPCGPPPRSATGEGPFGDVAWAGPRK
Chain of Potassium voltage-gated channel subfamily KQT member 1 (Homo sapiens) (P51787 whole entry, looked up): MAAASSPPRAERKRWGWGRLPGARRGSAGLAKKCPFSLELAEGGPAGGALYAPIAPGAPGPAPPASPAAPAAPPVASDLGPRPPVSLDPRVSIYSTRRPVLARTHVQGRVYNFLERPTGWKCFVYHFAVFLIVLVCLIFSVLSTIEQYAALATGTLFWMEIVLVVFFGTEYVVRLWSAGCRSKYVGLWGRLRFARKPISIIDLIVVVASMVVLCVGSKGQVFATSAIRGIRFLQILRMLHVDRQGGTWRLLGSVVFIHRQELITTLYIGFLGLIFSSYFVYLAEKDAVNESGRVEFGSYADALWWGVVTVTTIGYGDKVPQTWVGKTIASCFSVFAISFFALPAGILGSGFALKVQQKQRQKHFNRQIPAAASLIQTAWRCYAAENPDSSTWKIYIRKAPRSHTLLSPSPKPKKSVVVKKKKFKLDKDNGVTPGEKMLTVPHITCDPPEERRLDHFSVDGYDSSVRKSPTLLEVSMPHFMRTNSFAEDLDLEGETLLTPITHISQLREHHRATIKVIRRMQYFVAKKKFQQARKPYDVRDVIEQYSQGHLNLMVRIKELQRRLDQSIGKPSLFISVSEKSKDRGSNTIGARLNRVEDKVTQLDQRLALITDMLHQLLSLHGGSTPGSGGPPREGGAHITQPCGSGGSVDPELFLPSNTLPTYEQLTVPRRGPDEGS

Structure (SMILES)	outcome [1]	potentiation [2]	outcome [3]	outcome [4]	outcome [2]	activation [1]	potentiation [3]
O=C(NC(=S)Nc1nc(-c2ccccc2)cs1)c1ccco1	inactive	48.5% (active)	inactive	inactive			
CCOc1ccc(-n2cc(C(=O)Nc3cccc(C)n3)c3cc(OC)c(OC)cc3c2=O)cc1	inactive		inactive	inactive	inactive		
O=C(COC(=O)c1cc(S(=O)(=O)N2CCOCC2)ccc1O)NCCc1ccccc1	inactive		inactive	inactive	inactive		
CCC1CCCCN1C(=S)NC(=O)c1ccc([N+](=O)[O-])cc1 (stereo not drawn)		92.5% (active)		inactive		244% (active)	280% (active)
CCCC(=O)N1CCN(Cc2nc3cc([N+](=O)[O-])ccc3n2C)CC1	inactive		inactive	inactive	inactive		
O=C(/C=C/c1ccccc1Cl)c1ccccc(=O)c1O		134% (active)		inactive		214% (active)	374% (active)
S=c1[nH]nc(-c2ccc(Cl)cc2Cl)n1-c1ccc(Cl)cc1		43% (active)		inactive		154% (active)	167% (active)
Nc1nc(N)c(N=Nc2ccc(C(=O)O)cc2)c(N)n1	inactive		inactive	inactive	inactive		
O=C(CCN1CCc2ccccc2CC1)c1ccc2c(c1)OCCO2		38% (active)		inactive		150% (active)	176% (active)
O=C(NC(=S)Nc1ccccc1N1CCOCC1)c1cccc([N+](=O)[O-])c1	inactive		inactive	inactive	inactive		
CCOc1ccc2nc(/N=C/c3nc(-c4ccccc4)oc3O)sc2c1		52.5% (active)		inactive		150% (active)	190% (active)
O=C(c1ccccc1[N+](=O)[O-])N1CCN(c2ccc(N3CCOCC3)nn2)CC1	inactive		inactive	inactive	inactive		
COCCCn1c(=S)[nH]c2sc3c(c2c1=O)CCCS3		30.5% (active)	inactive	inactive		147% (active)	
O=C(O)CSc1c2c(nc3cc(C(=O)Nc4cccc(C(F)(F)F)c4)ccc13)CCC2	inactive		inactive	inactive	inactive		
Oc1[nH]c2ccc(Br)cc2c1N=NC(=S)Nc1ccc(F)cc1	inactive	43.5% (active)		inactive			160% (active)
O=C(Nc1ccccc1F)C1C2C=CC3(O2)C1C(=O)N(c1cccnc1)C3C(=O)NC1CCCCC1 (stereo not drawn)	inactive		inactive	inactive	inactive		

Structure (SMILES)	outcome [1]	potentiation [2]	outcome [3]	outcome [4]	outcome [2]	activation [1]	potentiation [3]
O=C(COc1ccccc1)NC(=S)N1CCc2ccccc21	inactive	20% (active)	inactive	inactive			
O=C(CN1CCN(Cc2ccc(F)cc2Cl)C1=O)NCCc1ccccc1	inactive		inactive	inactive	inactive		
CC(=O)c1c(NC(=O)c2ccccc2)[nH]c(-c2ccccc2)nc1=S		67% (active)		inactive		230% (active)	236% (active)
O=C(c1ccccn1)c1ncc(C(F)(F)F)cc1Cl	inactive		inactive	inactive	inactive		
COc1cc(CN2CCN(c3cccc(Cl)c3)CC2)cc(OC)c1OC	inactive		inactive	inactive	inactive		
Clc1ccc(C(c2ccccc2)N2CCNCC2)cc1 (stereo not drawn)	inactive		inactive	inactive	inactive		
CN(C)CCNC(=O)c1ccc2c(=O)n(Cc3ccc(Cl)cc3)c(=S)[nH]c2c1	inactive	25% (active)		inactive			149% (active)
COC(=O)c1c(NC(=O)CC2SC(N)=NC2=O)sc2c1CCC(C)C2 (stereo not drawn)	inactive		inactive	inactive	inactive		
CCOC(=O)C(=Cc1cc(=O)c(OC)co1)C(=O)OCC	inactive		inactive	inactive	inactive		
COC(=O)c1ccc(COC(=O)c2ccccn2)cc1	inactive	65% (active)		inactive			157% (active)
O=C(Nc1nc(=O)c2ccccc2s1)c1ccc(Cl)cc1		85.5% (active)		inactive		246% (active)	242% (active)
CC(/C=N/n1c(C2CCCCC2)n[nH]c1=S)=C\c1ccccc1	inactive	270% (active)		inactive			423% (active)
CCOC(=O)c1cc2c(=O)n3ccccc3nc2n(CCCOC)c1=NC(=O)c1ccncc1	inactive		inactive	inactive	inactive		
O=c1[nH]c(=S)[nH]c2sc3c(c12)CCCCCC3			inactive	inactive	inactive	138% (active)	
CC(=O)SCC(=O)N=c1sc2cc(F)ccc2n1C	inactive		inactive	inactive	inactive		
Cc1sc(NC(=O)c2ccccc2)c(C(c2ccc(Cl)cc2)N2CCN(CCO)CC2)c1C (stereo not drawn)	inactive		inactive	inactive	inactive		
